According to ChEMBL document CHEMBL1125493, “HIV-1 neutralization and tumor cell proliferation inhibition in vitro by simplified analogues of pyrido[4,3,2-mn]thiazolo[5,4-b]acridine marine alkaloids” (J Med Chem, 1992):

Experiments:
[1] = Calu3 lung tumor cell proliferation inhibition by the compound in vitro at a concentration of 0.7 uM.; type: functional, Homo sapiens
Summary of the method: (§1)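 Tumor cells grown in RPMI-1640 in 1% agar with 5% fetal bovine serum, exposed to set compound concentrations for 1 week. Viability scored against a control given distilled water in place of drug. 5-fluorouracil served as reference cytotoxic drug. Reported as concentration-dependent cell survival.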

[2] = Calu3 lung tumor cell proliferation inhibition by the compound in vitro at a concentration of 7.0 uM.; type: functional, Homo sapiens; summary of the method: as §1
[3] = Calu3 lung tumor cell proliferation inhibition by the compound in vitro at a concentration of 70 uM.; type: functional, Homo sapiens; summary of the method: as §1
COLO 320DM [4] = assay: COLO 320DM colon tumor cell proliferation inhibition by the compound in vitro at a concentration of 0.7 uM.; type: functional, Homo sapiens; summary of the method: as §1
COLO 320DM [5] = assay: COLO 320DM colon tumor cell proliferation inhibition by the compound in vitro at a concentration of 7.0 uM.; type: functional, Homo sapiens; summary of the method: as §1
COLO 320DM [6] = assay: COLO 320DM colon tumor cell proliferation inhibition by the compound in vitro at a concentration of 70 uM.; type: functional, Homo sapiens; summary of the method: as §1
MCF7 [7] = assay: […] breast tumor cell proliferation inhibition by the compound in vitro at a concentration 7.0 of uM; type: functional, Homo sapiens; summary of the method: as §1
MCF7 [8] = assay: […] breast tumor cell proliferation inhibition by the compound in vitro at a concentration 70 of uM; type: functional, Homo sapiens; summary of the method: as §1
MCF7 [9] = assay: […] breast tumor cell proliferation inhibition by the compound in vitro at a concentration of 0.7 uM.; type: functional, Homo sapiens; summary of the method: as §1
[10] = system: Human immunodeficiency virus 1; assay: Protection of MT-4 lymphocytes by the compound against HIV-1 infectivity in vitro at a concentration of 0.008 ug/mL (0.00003 uM/mL); type: functional
Summary of the method: (§2)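 Virus (HIV-1 Molt IIIB, ~2 × 10^4 TCID50) preincubated with compound 1 h at 37 °C, 5% CO2. Then added to MT-4 cells (5 × 10^5 cells/well) and cultured at 37 °C. Trypan blue viability counts taken on days 4 and 7, triplicate at each concentration. Controls were infected and uninfected cells. Reported as % viable (surviving) MT-4 cells.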

[11] = system: Human immunodeficiency virus 1; assay: Protection of MT-4 lymphocytes by the compound against HIV-1 infectivity in vitro at a concentration of 0.016 ug/mL (0.00006 uM/mL); type: functional; summary of the method: as §2
[12] = system: Human immunodeficiency virus 1; assay: Protection of MT-4 lymphocytes by the compound against HIV-1 infectivity in vitro at a concentration of 0.032 ug/mL ([…] uM/mL); type: functional; summary of the method: as §2
[13] = system: Human immunodeficiency virus 1; assay: microbe, parasite or virus in culture
[14] = Calu3 lung tumor cell proliferation inhibition by the compound in vitro at a concentration of 0.6 uM.; type: functional, Homo sapiens
Summary of the method: (§3)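 Tumor cells grown in RPMI-1640 in 1% agar with 5% fetal bovine serum, exposed to the specified concentrations for 1 week. Viability was assessed against a control given distilled water in place of drug. 5-Fluorouracil served as the positive cytotoxic standard. Results are reported as concentration-dependent cell survival.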

[15] = Calu3 lung tumor cell proliferation inhibition by the compound in vitro at a concentration of 6.0 uM.; type: functional, Homo sapiens; summary of the method: as §3
[16] = Calu3 lung tumor cell proliferation inhibition by the compound in vitro at a concentration of 60 uM.; type: functional, Homo sapiens; summary of the method: as §3
COLO 320DM [17] = assay: COLO 320DM colon tumor cell proliferation inhibition by the compound in vitro at a concentration of 0.6 uM.; type: functional, Homo sapiens; summary of the method: as §3
COLO 320DM [18] = assay: COLO 320DM colon tumor cell proliferation inhibition by the compound in vitro at a concentration of 6.0 uM.; type: functional, Homo sapiens; summary of the method: as §3
COLO 320DM [19] = assay: COLO 320DM colon tumor cell proliferation inhibition by the compound in vitro at a concentration of 60 uM.; type: functional, Homo sapiens; summary of the method: as §3
[20] = system: Human immunodeficiency virus 1; assay: Inhibitory effect (100 uM) against HIV-1 in human peripheral blood monocyte cells(PBMC) (EC50 ->32.5 ug/mL); type: functional
[21] = system: Human immunodeficiency virus 1; assay: Protection of MT-4 lymphocytes by the compound against HIV-1 infectivity in vitro at a concentration of 100 ug/mL (0.30 uM/mL); type: functional; summary of the method: as §2
[22] = system: Human immunodeficiency virus 1; assay: Protection of MT-4 lymphocytes by the compound against HIV-1 infectivity in vitro at a concentration of 200 ug/mL (0.60 uM/mL); type: functional; summary of the method: as §2
[23] = system: Human immunodeficiency virus 1; assay: Protection of MT-4 lymphocytes by the compound against HIV-1 infectivity in vitro at a concentration of 400 ug/mL (1.20 uM/mL); type: functional; summary of the method: as §2
[24] = system: Human immunodeficiency virus 1; assay: Percent HIV-1 bound to H-9 cells at a concentration of 100(ug/mL).; type: functional
Summary of the method: (§4)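 HIV-1 Molt IIIB (50 μL) incubated overnight with compound at 100 μg/mL, then with uninfected H-9 cells 2 h at 37 °C. Washed; stained with HIV-positive human serum (1:100) then FITC anti-human IgG (1:10), 30 min at 4 °C each. Formaldehyde-fixed (0.5%) and analysed by flow cytometry for % virus bound and % binding inhibition.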

[25] = system: Human immunodeficiency virus 1; assay: Inactivation of HIV-MN strain in MT-4 lymphocytes in vitro at a concentration of 100 ug/mL (0.30 uM/mL).; type: functional
Summary of the method: (§5)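 Compound (50 μL) was mixed with 50 μL of HIV-1 Molt IIIB or HIV-MN inoculum in RPMI 1640 for 1 h at room temperature. The mixture was added to 5 × 10^4 MT-4 cells and kept 7 days at 37 °C, 5% CO2. MTT (5.0 mg/mL) was added for 4 h, the reaction was stopped with 0.04 N HCl/2-propanol, and OD was read at 570 nm. % inactivation was calculated from OD relative to uninfected cells and untreated virus, mean of three.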

[26] = system: Human immunodeficiency virus 1; assay: Inactivation of HIV-MN strain in MT-4 lymphocytes in vitro at a concentration of 200 ug/mL (0.60 uM/mL).; type: functional; summary of the method: as §5
[27] = system: Human immunodeficiency virus 1; assay: Inactivation of HIV-MN strain in MT-4 lymphocytes in vitro at a concentration of 400 ug/mL (1.20 uM/mL).; type: functional; summary of the method: as §5
[28] = system: Human immunodeficiency virus 1; assay: Inactivation of HIV-MoltIIIB strain in MT-4 lymphocytes in vitro at a concentration of 100 ug/mL (0.30 uM/mL).; type: functional; summary of the method: as §5
[29] = system: Human immunodeficiency virus 1; assay: Inactivation of HIV-MoltIIIB strain in MT-4 lymphocytes in vitro at a concentration of 200 ug/mL (0.60 uM/mL).; type: functional; summary of the method: as §5
[30] = system: Human immunodeficiency virus 1; assay: Percent inhibition of HIV-1 binding to H-9 cells at a concentration of 100(ug/mL).; type: functional; summary of the method: as §4
[31] = system: Human immunodeficiency virus 1; assay: Inhibitory effect against HIV-1 induced cytopathic effects(HIV-1 neutralization) in MT-4 lymphocytes at a concentration of 100 ug/mL (0.3000 uM/mL).; type: functional
Summary of the method: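 HIV-1 Molt IIIB (~2 × 10^4 TCID50 in 100 μL) preincubated 1 h at 37 °C with a single compound dose, then added to MT-4 cells (5 × 10^5 cells/well, 1 mL). Cultured at 37 °C, 5% CO2. Viable cells counted by trypan blue exclusion on days 4 and 7. Triplicates; % viable cells. Controls: infected cells (positive), uninfected cells (negative).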

MT4 [32] = assay: Cytotoxic effect in cultured MT-4 lymphocytes at a concentration of 10 ug/mL (0.0300 uM/mL).; type: functional, Homo sapiens
Summary of the method: (§6)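 MT-4 cells at 5 × 10^4 cells/well, 1 mL total, cultured with compound diluted in RPMI 1640 with 10% FBS, 10 mM HEPES, penicillin/streptomycin and 2 mM glutamine, at 37 °C under 5% CO2. Viability was scored by trypan blue exclusion on days 4 and 7, in triplicate, as % viable cells.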

MCF7 [33] = assay: […] breast tumor cell proliferation inhibition by the compound in vitro at a concentration of 0.6 uM.; type: functional, Homo sapiens
Summary of the method: (§7)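 Breast tumor cells treated with specified compound concentrations in RPMI-1640 in 1% agar with 5% FBS for 1 week. Viability compared with a control given distilled water in place of drug; 5-fluorouracil as standard cytotoxic drug. Reported as concentration-dependent cell survival.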

MCF7 [34] = assay: […] breast tumor cell proliferation inhibition by the compound in vitro at a concentration of 6.0 uM.; type: functional, Homo sapiens; summary of the method: as §7
MCF7 [35] = assay: […] breast tumor cell proliferation inhibition by the compound in vitro at a concentration of 60 uM.; type: functional, Homo sapiens; summary of the method: as §7
MT4 [36] = assay: Protection of MT-4 lymphocytes by the compound against HIV-1 infectivity in vitro at a concentration of 25 ug/mL (0.075 uM/mL); type: functional, Homo sapiens; summary of the method: as §2
MT4 [37] = assay: Protection of MT-4 lymphocytes by the compound against HIV-1 infectivity in vitro at a concentration of 50 ug/mL (0.150 uM/mL); type: functional, Homo sapiens; summary of the method: as §2
MT4 [38] = assay: Cytotoxic effect in cultured MT-4 lymphocytes at a concentration of 100 ug/mL (0.3000 uM/mL).; type: functional, Homo sapiens; summary of the method: as §6
MT4 [39] = assay: Cytotoxic effect in cultured MT-4 lymphocytes at a concentration of 2 ug/mL (0.0060 uM/mL).; type: functional, Homo sapiens; summary of the method: as §6
MT4 [40] = assay: Protection of MT-4 lymphocytes by the compound against HIV-1 infectivity in vitro at a concentration of 12.5 ug/mL (0.038 uM/mL); type: functional, Homo sapiens; summary of the method: as §2
[41] = system: Human immunodeficiency virus 1; assay: Inactivation of HIV-MoltIIIB strain in MT-4 lymphocytes in vitro at a concentration of 400 ug/mL (1.2u M/mL).; type: functional; summary of the method: as §5

Structure (SMILES): O=c1[nH]cc(F)c(=O)[nH]1 [FLUOROURACIL]
- Viability [1]: 80%
- Viability [2]: 32%
- Viability [3]: 17%
- Viability (COLO 320DM [4]): 79%
- Viability (COLO 320DM [5]): 5%
- Viability (COLO 320DM [6]): 2%
- Viability (MCF7 [7]): 10%
- Viability (MCF7 [8]): 5%
- Viability (MCF7 [9]): 29%

Structure (SMILES): Cc1cn([C@H]2C[C@H](N=[N+]=[N-])[C@@H](CO)O2)c(=O)[nH]c1=O [ZIDOVUDINE]
- Survival [10]: 74.3%
- Survival [11]: 79.4%
- Survival [12]: 78.3%
- EC50 [13]: 4 nM

Structure (SMILES): O=C([O-])CSc1ccc2c(c1)c(=O)c1ccccc1n2C1CC1.[Na+]
- Viability [14]: 104%
- Viability [15]: 73%
- Viability [16]: 44%
- Viability (COLO 320DM [17]): 107%
- Viability (COLO 320DM [18]): 108%
- Viability (COLO 320DM [19]): 87%
- Inhibition [20]: 29%
- Survival [21]: 83.7%
- Survival [22]: 81.3%
- Survival [23]: 86%
- Bound [24]: 28.7%
- Inactivation [25]: 11.3%
- Inactivation [26]: 10%
- Inactivation [27]: 11.6%
- Inactivation [28]: 3.9%
- Inactivation [29]: 23.5%
- Inhibition [30]: 13.8%
- Viability [31]: 83.7%
- Viability (MT4 [32]): 96%
- Viability (MCF7 [33]): 91%
- Viability (MCF7 [34]): 86%
- Viability (MCF7 [35]): 44%
- Survival (MT4 [36]): 85.5%
- Survival (MT4 [37]): 89.2%
- Viability (MT4 [38]): 100%
- Viability (MT4 [39]): 96.6%
- Survival (MT4 [40]): 77.3%
- Inactivation [41]: 23.3%
